Assay results taken from ChEMBL document CHEMBL1123521, “Isozyme-specific enzyme inhibitors. 10. Adenosine 5'-triphosphate derivatives as substrates or inhibitors of methionine adenosyltransferases of rat normal and hepatoma tissues” (J Med Chem, 1986).

Columns and labels:
[1] = target: S-adenosylmethionine synthase isoform type-2 (Rattus norvegicus) (UniProt P18298); test: Inhibitory potency against rat Methionine adenosyltransferase II
Procedure, shortened: (§1)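 MAT-II from rat kidney extract, taken through DEAE chromatography and diluted 10-fold daily. Duplicate 30-min incubations at 37 °C in 150 mM KCl–15 mM MgCl2–5 mM DTT–50 mM Tris-HCl pH 8.2 with 60 μM [14C]methionine. Mg-complexed inhibitor used at two levels (1-5 × Ki) against six to eight Mg-ATP levels (0.5-4.0 × KM). Product counted on phosphocellulose disks.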

[2] = target: T1, S-adenosylmethionine synthetase (MAT 1 and MAT 2) (Rattus norvegicus) (UniProt P13444+P18298); test: Inhibitory potency against rat Methionine adenosyltransferase was reported; type: protein assay
Procedure, shortened: (§2)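 MAT-T partly purified from rat Novikoff hepatoma cells grown intraperitoneally in rats: cytosol extract, DEAE-cellulose, stored at -20 °C, diluted 10-fold for use. Assay run in duplicate, 37 °C for 30 min, in 150 mM KCl–15 mM MgCl2–5 mM DTT–50 mM Tris-HCl pH 8.2 with 60 μM [14C]methionine. Inhibitors given as 1:1 Mg complexes at two levels of 1-5 × Ki, with six to eight Mg-ATP levels (0.5-4.0 × KM).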

[3] = target: T1, S-adenosylmethionine synthetase (MAT 1 and MAT 2) (Rattus norvegicus); test: Relative inhibitory potency T/II in rat methionine adenosyltransferase
[4] = tested on: Nc1ncnc2c1ncn2[C@@H]1O[C@H](COP(=O)(O)OP(=O)(O)OP(=O)(O)O)[C@@H](O)[C@H]1O; test: Inhibition of methionine adenosyltransferase in Novikoff Hepatoma(MAT-T), activity expressed as conc of Mg-ATP for half maximal velocity; type: protein assay
Procedure, shortened: (§3)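 Kinetics at 37 °C for 30 min, in duplicate, in 50 mM Tris-HCl pH 8.2, 150 mM KCl, 15 mM MgCl2, 5 mM DTT. Enzyme was MAT-T from ascites-passaged Novikoff hepatoma cells or MAT-II from rat kidney, both DEAE-cellulose fractions, with 60 µM [14C]methionine. Inhibitors given as 1:1 Mg complexes at two levels against six to eight Mg-ATP levels (0.5–4.0 × KM). Product counted on phosphocellulose disks.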

[5] = tested on: CNc1nc2c(N)ncnc2n1C1O[C@H](COP(=O)(O)OP(=O)(O)OP(=O)(O)O)[C@@H](O)[C@H]1O; test: (§4) […] rat Methionine adenosyltransferase was reported; type: protein assay; procedure, shortened: as §2
[6] = tested on: CSc1nc2c(N)ncnc2n1[C@@H]1O[C@H](COP(=O)(O)OP(=O)(O)OP(=O)(O)O)[C@@H](O)[C@H]1O; test: as §4; type: protein assay; procedure, shortened: as §2
[7] = target: T1, S-adenosylmethionine synthetase (MAT 1 and MAT 2) (Rattus norvegicus); test: (§5) Inhibitory potency against rat methionine adenosyltransferase was reported; type: protein assay; procedure, shortened: as §2
[8] = target: S-adenosylmethionine synthase isoform type-1 (Rattus norvegicus) (UniProt P13444); test: Inhibitory potency against rat Methionine adenosyltransferase I
Sequence of S-adenosylmethionine synthase isoform type-1 (Rattus norvegicus) (P13444 whole entry, canonical isoform): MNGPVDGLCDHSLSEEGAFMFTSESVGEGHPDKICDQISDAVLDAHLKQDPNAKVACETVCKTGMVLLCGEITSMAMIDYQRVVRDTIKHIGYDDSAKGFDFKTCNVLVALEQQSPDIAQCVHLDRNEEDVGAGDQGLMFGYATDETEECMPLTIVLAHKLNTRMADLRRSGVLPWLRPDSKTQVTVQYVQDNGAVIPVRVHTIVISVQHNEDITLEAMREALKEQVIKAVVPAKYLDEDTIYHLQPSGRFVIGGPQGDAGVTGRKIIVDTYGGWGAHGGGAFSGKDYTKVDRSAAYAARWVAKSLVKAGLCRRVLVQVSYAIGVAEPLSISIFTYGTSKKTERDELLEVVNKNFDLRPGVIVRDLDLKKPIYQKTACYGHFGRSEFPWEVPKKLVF
Procedure, shortened: (§6)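 Rat liver MAT-I, prepared free of MAT-II and MAT-III and diluted 5-fold. Duplicate assays at 37 °C, 30 min, in 150 mM KCl–7.5 mM MgSO4–2 mM DTT–50 mM HEPES pH 7.5 with 380 μM [14C]methionine. Two inhibitor levels (1:1 Mg complexes, 1-5 × Ki) run against six to eight Mg-ATP levels spanning 0.5-4.0 × KM. Ki taken from kinetic plots.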

[9] = target: S-adenosylmethionine synthase isoform type-2 (Rattus norvegicus) (UniProt P18298); test: Relative maximum velocity against rat Methionine adenosyltransferase II
Procedure, shortened: (§7)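 Analogues at 1 mM tested as substrates of MAT-II (rat kidney) or MAT-T (Novikoff hepatoma), using 10 μL of enzyme stock per assay. Run at 37 °C for 30 min in Tris-HCl pH 8.2 with 150 mM KCl and 15 mM MgCl2, plus 60 μM [14C]methionine. Radiolabelled product bound to phosphocellulose disks and counted. Kinetic constants came from double-reciprocal plots.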

[10] = target: S-adenosylmethionine synthase isoform type-1 (Rattus norvegicus) (UniProt P13444); test: Relative maximum velocity against liver (MAT-I) in rat methionine adenosyltransferase was reported
Procedure, shortened: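 Substrate activity measured with rat liver MAT-I at 37 °C for 30 min, pH 7.5 HEPES buffer, with 380 μM [14C]methionine. ATP analogue at 1 mM, with a higher enzyme amount (10 μL stock). [14C]S-adenosylmethionine captured on phosphocellulose paper and counted by scintillation. Blanks lacked ATP. Constants taken from linear double-reciprocal plots.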

[11] = target: T1, S-adenosylmethionine synthetase (MAT 1 and MAT 2) (Rattus norvegicus); test: Relative maximum velocity against rat Methionine adenosyltransferase was reported; type: protein assay; procedure, shortened: as §7
[12] = target: S-adenosylmethionine synthase isoform type-2 (Rattus norvegicus) (UniProt P18298); test: as §5; procedure, shortened: as §2
[13] = target: S-adenosylmethionine synthase isoform type-2 (Rattus norvegicus) (UniProt P18298); test: Relative maximum velocity against rat kidney Methionine adenosyltransferase II; procedure, shortened: as §7
[14] = tested on: Nc1ncnc2c1ncn2[C@H]1C[C@H](O)[C@@H](COP(=O)(O)OP(=O)(O)OP(=O)(O)O)O1; test: Inhibitory constant against rat liver Methionine adenosyltransferase I; procedure, shortened: as §6
[15] = tested on: Nc1ncnc2c1ncn2[C@@H]1O[C@H](COP(=O)(O)OP(=O)(O)OP(=O)(O)O)[C@@H](O)[C@H]1O; test: […] rat liver Methionine adenosyltransferase I, activity expressed as conc of Mg-ATP for half maximal velocity
Procedure, shortened: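 Rat liver MAT-I, free of MAT-II and MAT-III, was assayed in 50 mM HEPES pH 7.5, 150 mM KCl, 7.5 mM MgSO4, 2 mM DTT, with 380 µM [14C]methionine, at 37 °C for 30 min in duplicate. Mg-complexed inhibitor was used at two levels against six to eight Mg-ATP levels (0.5–4.0 × KM). Labelled product was captured on phosphocellulose and scintillation-counted; blanks lacked ATP.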

[16] = tested on: CNc1nc2c(N)ncnc2n1C1O[C@H](COP(=O)(O)OP(=O)(O)OP(=O)(O)O)[C@@H](O)[C@H]1O; test: (§8) Inhibitory constant against rat kidney Methionine adenosyltransferase II; procedure, shortened: as §1
[17] = tested on: CSc1nc2c(N)ncnc2n1[C@@H]1O[C@H](COP(=O)(O)OP(=O)(O)OP(=O)(O)O)[C@@H](O)[C@H]1O; test: as §8; procedure, shortened: as §1
[18] = tested on: Nc1ncnc2c1ncn2C1O[C@H](COP(=O)(O)OP(=O)(O)OP(N)(=O)O)[C@@H](O)[C@H]1O; test: as §8; procedure, shortened: as §1
[19] = tested on: Nc1ncnc2c1ncn2[C@H]1C[C@H](O)[C@@H](COP(=O)(O)OP(=O)(O)OP(=O)(O)O)O1; test: as §8; procedure, shortened: as §1
[20] = tested on: Nc1ncnc2c1ncn2[C@@H]1O[C@H](COP(=O)(O)OP(=O)(O)OP(=O)(O)O)[C@@H](O)[C@H]1O; test: Inhibitory constant against rat kidney Methionine adenosyltransferase II, activity expressed as conc of Mg-ATP for half maximal velocity; procedure, shortened: as §3
[21] = target: S-adenosylmethionine synthase isoform type-2 (Rattus norvegicus) (UniProt P18298); test: Half maximal velocity relative to rat Methionine adenosyltransferase II
Procedure, shortened: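 DEAE-purified rat kidney MAT-II in 50 mM Tris-HCl pH 8.2, 150 mM KCl, 15 mM MgCl2, 5 mM DTT, with 60 µM [14C]methionine. Analogue checked for substrate activity at 1 mM using more enzyme. Incubated 37 °C for 30 min in duplicate. Acid-quenched product bound to phosphocellulose disks and counted; blanks lacked ATP. KM taken from linear double-reciprocal plots.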

[22] = target: S-adenosylmethionine synthase isoform type-1 (Rattus norvegicus) (UniProt P13444); test: Half maximal velocity relative to Methionine adenosyltransferase
Procedure, shortened: (§9)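 ATP analogues run as Mg complexes and checked for substrate activity at 1 mM with more enzyme (10 µL stock). Apparent KM from linear double-reciprocal plots. MAT-I: rat liver, 50 mM HEPES pH 7.5, 150 mM KCl, 7.5 mM MgSO4, 2 mM DTT, 380 µM [14C]methionine. MAT-II (rat kidney) and MAT-T (Novikoff hepatoma DEAE fraction): 50 mM Tris-HCl pH 8.2, 150 mM KCl, 15 mM MgCl2, 5 mM DTT, 60 µM [14C]methionine. 37 °C, 30 min, duplicates.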

[23] = target: T1, S-adenosylmethionine synthetase (MAT 1 and MAT 2) (Rattus norvegicus); test: Half maximal velocity relative to methionine adenosyltransferase; type: protein assay; procedure, shortened: as §9

Sequence of S-adenosylmethionine synthetase (MAT 1 and MAT 2) (Rattus norvegicus) (from UniProt P13444+P18298) (P18298 whole entry, looked up): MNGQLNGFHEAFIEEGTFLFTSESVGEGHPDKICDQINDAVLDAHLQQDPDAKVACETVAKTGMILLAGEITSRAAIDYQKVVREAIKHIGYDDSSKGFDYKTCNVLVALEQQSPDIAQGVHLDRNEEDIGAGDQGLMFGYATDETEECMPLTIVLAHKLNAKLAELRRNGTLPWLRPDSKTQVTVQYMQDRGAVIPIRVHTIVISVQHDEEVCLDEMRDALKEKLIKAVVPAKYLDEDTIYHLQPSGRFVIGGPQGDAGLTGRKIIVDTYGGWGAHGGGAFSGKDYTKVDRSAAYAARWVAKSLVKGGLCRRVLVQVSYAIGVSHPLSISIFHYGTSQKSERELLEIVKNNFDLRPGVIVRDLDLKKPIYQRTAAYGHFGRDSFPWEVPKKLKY
Sequence of S-adenosylmethionine synthetase (MAT 1 and MAT 2) (Rattus norvegicus) (from UniProt P13444+P18298) (P13444 whole entry, looked up): as the sequence (P13444 whole entry, canonical isoform) above
Sequence of S-adenosylmethionine synthase isoform type-2 (Rattus norvegicus), P18298 (P18298 whole entry, canonical isoform): as the sequence (P18298 whole entry, looked up) above
Sequence of S-adenosylmethionine synthase isoform type-2 (Rattus norvegicus) (P18298 whole entry, canonical isoform): as the sequence (P18298 whole entry, looked up) above
Sequence of S-adenosylmethionine synthase isoform type-1 (Rattus norvegicus), P13444 (P13444 whole entry, canonical isoform): as the sequence (P13444 whole entry, canonical isoform) above

Compound `Nc1ncnc2c1nc(SCCC(N)C(=O)O)n2C1O[C@H](COP(=O)(O)OP(=O)(O)OP(=O)(O)O)[C@@H](O)[C@H]1O` (some centres undefined) has an Inhibition potency [1] of 0.27.

`Nc1ncnc2c1ncn2[C@@H]1O[C@H](COP(=O)(O)OP(=O)(O)NP(=O)(O)O)[C@@H](O)[C@H]1O` was tested, and the Inhibition potency [2] was 35, the Inhibition potency T/II [3] was 1.4 and the Inhibition potency [1] was 25.5.

`CCCCNc1ncnc2c1ncn2C1O[C@H](COP(=O)(O)OP(=O)(O)OP(=O)(O)O)[C@@H](O)[C@H]1O` (some centres undefined) was tested, and the Inhibition potency T/II [3] was 2.5 and the Inhibition potency [1] was 0.26.

Compound “S-adenosylmethionine synthetase (MAT 1 and MAT 2) (Rattus norvegicus) (from UniProt P13444+P18298)” has a Km [4] of 140 µM, a Km [5] of 230 µM and a Km [6] of 200 µM.

For `CCCC(OP(=O)(O)OP(=O)(O)OP(=O)(O)O)[C@H]1O[C@@H](n2cnc3c(N)ncnc32)[C@H](O)[C@@H]1O` (some centres undefined), the Inhibition potency [7] was 3.78, the Inhibition potency T/II [3] was 1.3 and the Inhibition potency [1] was 2.92.

In the case of `CC(OP(=O)(O)OP(=O)(O)OP(=O)(O)O)[C@H]1O[C@@H](n2cnc3c(N)ncnc32)[C@H](O)[C@@H]1O` (some centres undefined), the Inhibition potency [7] is reported as 1.75, the Inhibition potency [8] is reported as 15.6 and the Inhibition potency T/II [3] is reported as 2.4. It also gave an Inhibition potency [1] of 0.74.

`Nc1ncnc2c1ncn2[C@H]1C[C@H](O)[C@@H](COP(=O)(O)OP(=O)(O)OP(=O)(O)O)O1` gave a Relative Vmax [9] of 6.5, a Relative Vmax [10] of 26 and an Inhibition potency [8] of 0.091. It also gave an Inhibition potency [1] of 0.035.

Work on `CNc1nc2c(N)ncnc2n1C1O[C@H](COP(=O)(O)OP(=O)(O)OP(=O)(O)O)[C@@H](O)[C@H]1O` (some centres undefined) yielded a Relative Vmax [11] of 19, an Inhibition potency [12] of 0.61 and an Inhibition potency T/II [3] of 0.69. The Relative Vmax [13] was 37 and the Inhibition potency [1] was 0.88.

`CSc1nc(N)c2ncn([C@@H]3O[C@H](COP(=O)(O)OP(=O)(O)OP(=O)(O)O)[C@@H](O)[C@H]3O)c2n1` was tested, and the Inhibition potency [2] was 1.27, the Inhibition potency T/II [3] was 5.5 and the Inhibition potency [1] was 0.23.

`CSc1nc2c(N)ncnc2n1[C@@H]1O[C@H](COP(=O)(O)OP(=O)(O)OP(=O)(O)O)[C@@H](O)[C@H]1O` gave an Inhibition potency [2] of 0.7, a Relative Vmax [11] of 7.3 and an Inhibition potency T/II [3] of 0.5. It also gave a Relative Vmax [13] of 3.1 and an Inhibition potency [1] of 1.4.

In the case of `CO[C@@H]1[C@H](O)[C@@H](COP(=O)(O)OP(=O)(O)OP(=O)(O)O)O[C@H]1n1cnc2c(N)ncnc21`, the Inhibition potency [7] is reported as 0.82, the Inhibition potency T/II [3] is reported as 0.82 and the Inhibition potency [1] is reported as 1.

With “S-adenosylmethionine synthase isoform type-1 (Rattus norvegicus), P13444” the Km [14] was 1540 µM and the Km [15] was 140 µM.

Compound “S-adenosylmethionine synthase isoform type-2 (Rattus norvegicus), P18298” has a Km [16] of 160 µM, a Km [17] of 100 µM and a Km [18] of 3300 µM. The Km [19] was 4000 µM and the Km [20] was 140 µM.

`Nc1ncnc2c1ncn2[C@@H]1O[C@H](COP(=O)(O)CP(=O)(O)OP(=O)(O)O)[C@@H](O)[C@H]1O` showed an Inhibition potency [2] of 0.41, an Inhibition potency T/II [3] of 0.89 and an Inhibition potency [1] of 0.46.

`Nc1ncnc2c1ncn2C1O[C@H](COP(=O)(O)OP(=O)(O)OP(N)(=O)O)[C@@H](O)[C@H]1O` (some centres undefined) was tested, and the Relative Vmax [13] was 97 and the Inhibition potency [1] was 0.042.

Work on `Nc1ncnc2c1ncn2[C@@H]1O[C@H](COP(=O)(O)OP(=O)(O)OP(=O)(O)O)[C@@H](O)[C@H]1O` yielded a Relative Vmax [21] of 100, a Relative Vmax [22] of 100 and a Relative Vmax [23] of 100.

With `CO[C@H]1[C@@H](O)[C@H](n2cnc3c(N)ncnc32)O[C@@H]1COP(=O)(O)OP(=O)(O)OP(=O)(O)O` the Inhibition potency [7] was 0.78, the Inhibition potency T/II [3] was 0.95 and the Inhibition potency [1] was 0.82.
